Measured values pooled from the literature.
Protocols differ between the studies behind these lines.
Target: Cannabinoid receptor 2 (CNR2, Homo sapiens, UniProt P34972)

| Compound | assay | conditions | endpoint | value |
| --- | --- | --- | --- | --- |
| C[C@H]1CC[C@H]2[C@H](C1)c1c(O)cc(-c3csc4ccccc34)cc1OC2(C)C | GTPγS binding, agonist, radiometric | cell membranes | EC50 | 16000 nM |
| NC(=O)[C@@H]1CC(F)(F)CN1C(=O)c1ccc(N2CC(F)(F)C2)c(OCC2CC2)n1 | cAMP, agonist |  | EC50 | 3 nM |
| COc1ccc(-c2cnc3c(c2)cc(C(=O)NC2CCC(C)CC2)c(=O)n3CCN2CCOCC2)cc1 (stereo not drawn) | ligand displacement, radioligand |  | IC50 | 5.56 nM |
| CC1(C)C(C(=O)c2cn(CCCCCF)c3ccccc23)C1(C)C | GTPγS binding, agonist, radiometric | cell membranes | EC50 | 145 nM |
| Cc1nc([C@@](C)(CC2CC2)NC(=O)c2cc(OCC(F)(F)F)c(C3CC3)cn2)no1 | cAMP, agonist |  | EC50 | 8 nM |
| CCOC(=O)C(CC)(CCCSCCOCCOCCOCCNC(=O)OC(C)(C)C)NC(=O)c1ccc(C2CC2)c(Cc2ccc(F)cc2)n1 (stereo not drawn) | cAMP, agonist |  | EC50 | 10 nM |
| CCCCCn1cc(C(=O)C2C(C)(C)C2(C)C)c2ccccc21 | GTPγS binding, agonist, radiometric | cell membranes | EC50 | 334 nM |
| CC1CCC(NC(=O)c2cc3cc(Br)cnc3n(CCN3CCOCC3)c2=O)CC1 (stereo not drawn) | ligand displacement, radioligand |  | IC50 | 4.95 nM |
| CCOC(=O)[C@](CC)(CCC[S+]([O-])CCOCCOCCNC(=O)OC(C)(C)C)NC(=O)c1ccc(C2CC2)c(Cc2ccc(F)cc2)n1 (stereo partly drawn) | cAMP, agonist |  | EC50 | 7.9 nM |
